# SENP1 FRET inh: human SENP1 catalytic domain inhibitors, primary screen, biochemical, FRET, uHTS. inhibition, % at 10 µM. recombinant SENP1 catalytic domain, CyPet-SUMO1-YPet FRET cleavage. Sentrin-specific protease 1 (Homo sapiens), Q9P0U3. AID 624204, 2012. actives 0.21% (n = 360,000);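 active = inhibition at least 30% at 10 µM, raw YFP signal under a set limit, fluorescence ratio 0.5 to 1.5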;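 also: 0% = enzyme with DMSO and 100% = no enzyme wells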
#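 Controls: no-enzyme wells low, DMSO-plus-enzyme wells high control. Test system: human recombinant His6-tagged SENP1 catalytic domain enzyme. Reagent: SFCypet-SUMO1-SFYpet FRET protein substrate, 25 nM final. Doses: one dose per compound, 10 µM, 0.5% DMSO. Detection: FRET, CFP and YFP emission. Timing: 50 min reaction at room temperature.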
# Platelet DG rel: inhibitors of platelet dense granule secretion, primary screen, cell-based, MLPCN, human platelets | human platelet-rich plasma, SFLLRN dense granule ATP release, luminescence | inhibition, %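 (compounds screened at 7.5 µM in platelet-rich plasma)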 | actives 0.22% (n = 300,000);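 active = mean replicate score, as percent of positive control, at or above 50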
# SENP6 inh: SENP6 protease inhibitors, primary screen, biochemical, luminescence, uHTS; inhibition, % at 10 µM; actives 1.8% (n = 330,000); Recombinant SENP6 catalytic domain, aminoluciferin luminescence; AID 2599, 2010;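 active = inhibition above about 50% at the single tested dose, limit read from the data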;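 also: plate controls were DMSO wells with enzyme for no effect and DMSO wells lacking enzyme for full effect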
# SENP8 block-1: human SENP8 protease inhibitors, primary screen, biochemical, fluorescence, Nedd8 protein substrate, uHTS; inhibition, % at 20 µM; Sentrin-specific protease 8 (Homo sapiens), Q96LD8; actives 0.64% (n = 360,000); AID 602440, 2012; recombinant SENP8; in the data active = inhibition mostly above about 40%, no sharp cut-off; inactive = mostly below about 27%
# Target sequence (Q96LD8 whole entry, looked up): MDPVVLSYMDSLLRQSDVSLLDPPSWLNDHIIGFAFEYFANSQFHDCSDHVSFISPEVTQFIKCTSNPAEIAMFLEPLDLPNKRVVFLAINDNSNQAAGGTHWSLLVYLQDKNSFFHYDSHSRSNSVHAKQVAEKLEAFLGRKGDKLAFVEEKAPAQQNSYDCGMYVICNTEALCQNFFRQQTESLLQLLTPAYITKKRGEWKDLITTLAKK
# SENP7 inh: SENP7 protease inhibitors, primary screen, biochemical, luminescence, uHTS; recombinant SENP7, Z-RLRGG-aminoluciferin luminescence, 40 min; inhibition, % at 5 µM; actives 1.5% (n = 330,000); AID 434973, 2010;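 active = inhibition above about 50% at the single test dose, limit read from the data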;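 also: plate controls were DMSO with enzyme for no effect and no enzyme buffer wells for full effect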
# Target sequence (Q9BQF6 706-1050 limits assumed): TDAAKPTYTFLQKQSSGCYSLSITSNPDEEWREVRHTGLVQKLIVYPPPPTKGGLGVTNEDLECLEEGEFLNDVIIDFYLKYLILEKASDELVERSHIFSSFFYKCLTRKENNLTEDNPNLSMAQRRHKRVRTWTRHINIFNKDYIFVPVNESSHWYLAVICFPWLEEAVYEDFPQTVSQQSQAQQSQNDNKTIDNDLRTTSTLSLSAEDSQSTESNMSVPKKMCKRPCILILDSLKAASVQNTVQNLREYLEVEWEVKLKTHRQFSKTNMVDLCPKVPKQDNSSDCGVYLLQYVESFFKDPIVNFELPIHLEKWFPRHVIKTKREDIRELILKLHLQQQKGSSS
# SENP8 block-2: SENP8 protease inhibitors, primary screen, biochemical, luminescence | inhibition, % at 10 µM | AID 2540, 2010 | actives 1.2% (n = 330,000) | Sentrin-specific protease 8 (Homo sapiens), Q96LD8 | purified SENP8, Z-RLRGG-aminoluciferin cleavage; in the data active = inhibition above about 50%
# SENP8 conf: SENP8 protease inhibitors, retest, confirmation, biochemical, luminescence, single concentration. shares compounds with SENP7 inh. Recombinant SENP8, Z-RLRGG-aminoluciferin luminescence, 60 min. inhibition, % at 12.5 µM. actives 40% (n = 6,200). AID 488912, 2010;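 active = mean inhibition across replicates above about 50%, limit read from the data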
# SENP6 conf: SENP6 protease inhibitors, confirmation, biochemical, luminescence, single concentration; AID 488915, 2010; recombinant SENP6, Z-RLRGG-aminoluciferin luminescence; actives 58% (n = 6,200); inhibition, % at 12.5 µM; shares compounds with SENP7 inh
# SENP7 confirm: SENP7 protease inhibitors, retest, confirmation, biochemical, luminescence, single concentration | recombinant SENP7, Z-RLRGG-aminoluciferin luminescence, 40 min | AID 488917, 2010 | inhibition, % at 12.5 µM | shares compounds with SENP7 inh | actives 69% (n = 6,200)
# Casp3 SENP sel: caspase-3 protease inhibitors, confirmation, selectivity assay for SENP inhibitor project, biochemical, single concentration | shares compounds with SENP7 inh | purified caspase-3, Z-DEVD-aminoluciferin luminescence, 60 min | inhibition, % at 12.5 µM | actives 60% (n = 6,200);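 active = mean inhibition above about 50%, limit read from the data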;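 also: plate controls were enzyme with DMSO for no effect and wells without caspase-3 for full effect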
# Luc interf: interferes with luciferase luminescence in SENP counter-screen | Pre-incubated SENP8/Z-RLRGG-aminoluciferin, luciferase luminescence interference | actives 39% (n = 6,200) | AID 488919 | shares compounds with SENP7 inh | inhibition, % at 12.5 µM;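 active = mean inhibition above about 50% when retested at one dose, limit read from the data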;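 also: plate controls were DMSO wells with completed reaction for no effect and substrate without enzyme for full effect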
# An asterisk follows results filed as active; ? = inconclusive; · = no result shown. Rows were chosen to be rich in hits. Some 2.6% of all compounds tested hit in one or more screens of this group.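 The calls were made as follows, unless noted: active = mean inhibition above about 50% in the one-dose retest (limit read from the data); inactive = the rest.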
SMILES,SENP1 FRET inh,Platelet DG rel,SENP6 inh,SENP8 block-1,SENP7 inh,SENP8 block-2,SENP8 conf,SENP6 conf,SENP7 confirm,Casp3 SENP sel,Luc interf
CC(C)N(C(=O)COC(=O)c1cccnc1Cl)c1ccccc1,1,·,11,14,2,3,·,·,·,·,·
Cc1ccc(-c2c(C(=O)N/N=C/c3ccsc3)nnn2-c2nonc2N)cc1,0,7,10,-8,5,1,·,·,·,·,·
COc1ccc(-c2cc3c(=O)n(CC(=O)N4CCN(C)CC4)ncn3n2)cc1,-1,0,-24,-106,-7,-19,·,·,·,·,·
COc1cccc(NC(=O)c2ccc3c(c2)OCO3)c1,0,12,93*,29,96*,88*,-1,90*,100*,95*,90*
O=C(O)c1ccc(N/N=C2/CCCc3ccccc32)cc1,2,7,71*,-19,17,48,71*,68*,84*,73*,58*
CC(C)(C)/C(O)=C/c1nc2ccccc2[nH]c1=O,-69,-15,-7,-14,-4,4,·,·,·,·,·
Cc1cccc(NC(=O)/C(C#N)=C/c2ccc(Cl)cc2)n1,-3,11,5,7,-3,-3,·,·,·,·,·
O=[N+]([O-])c1ccc(O)c(C(C#Cc2ccccc2)N2CCOCC2)c1 (stereo not given),3,5,-2,23,4,4,·,·,·,·,·
Cc1ccc(OCCCC(=O)NC2CCCCC2)cc1,-3,-4,-1,8,-4,-1,·,·,·,·,·
C=C1CCc2c([nH]c3ccc(OCC(C)C)cc23)C1=O,-15,5,95*,-279,-2,8,12,4,7,4,3
CC(C)N(C(=O)Nc1ccc2nsnc2c1)C(C)C,·,-1,98*,·,95*,97*,83*,89*,75*,12,9
Cc1cc(OCCCN2CCCC2)ccc1Cl,-1,5,-5,20,-9,-7,·,·,·,·,·
O=C(C1CCCCC1)N1C[C@@H](O)[C@H](n2cc(-c3ccc(F)cc3)nn2)C[C@@H]1c1ccccc1,0,·,·,-2,·,·,·,·,·,·,·
O=C(CNc1cccc2ccccc12)N/N=C/c1ccc[nH]1,0,-4,7,-359,-2,6,·,·,·,·,·
Cc1cc(NC(=O)c2cccc(F)c2)ncc1NC(=O)c1ccco1,0,?,94*,19,93*,82*,87*,87*,99*,95*,88*
Cc1ccc(C(=O)c2coc3ccc(OCC(=O)O)cc23)cc1,0,·,66*,19,29,33,47,43,77*,78*,66*
Cc1ccc(N2C(=O)CC(N3CCc4ccccc43)C2=O)cc1Cl (stereo not given),2,12,15,13,7,2,·,·,·,·,·
CC(=O)NCc1ccc(-c2csc(-c3cccs3)n2)cc1,-5,8,62*,-67,40,36,48,43,73*,35,57*
N#CC1=C(c2ccccc2)/C(=C/c2ccccc2)OC1=O,2,1,-11,-37,-3,7,·,·,·,·,·
O=C(Nc1ccc(-c2n[nH]c(=S)o2)cc1)c1ccccc1Br,2,5,80*,-154,20,49,57*,54*,80*,74*,62*
CCN(C(=O)COC(=O)CCCOc1ccccc1)c1c(N)n(Cc2ccccc2)c(=O)[nH]c1=O,-3,·,3,4,-15,-9,·,·,·,·,·
O=C1C(=O)c2ccccc2C(O)=C1c1ccccc1F,2,12,-17,12,4,0,·,·,·,·,·
Nc1nn2cc(-c3ccccc3)nc2c2ccccc12,3,18,33,-403,69*,56*,78*,76*,91*,73*,74*
Cc1ccsc1C(=O)OCc1nnc(-c2ccccc2)o1,1,·,59*,12,59*,52*,57*,55*,76*,56*,50*
Clc1ccccc1NN(Cc1ccncc1)c1ccccc1Cl,1,·,·,13,·,·,·,·,·,·,·
SMILES,SENP1 FRET inh,Platelet DG rel,SENP6 inh,SENP8 block-1,SENP7 inh,SENP8 block-2,SENP8 conf,SENP6 conf,SENP7 confirm,Casp3 SENP sel,Luc interf
O=C(c1ccc(-c2nc3ccccc3s2)o1)N1CCN(c2ccccc2O)CC1,-22,-9,8,-105,-3,-3,·,·,·,·,·
CCOc1ccc(CNc2nc3ccccc3n2C)cc1,1,-1,84*,20,69*,56*,-3,59*,88*,86*,72*
Clc1ccccc1N/N=C/c1ccc2c(c1)OCO2,-3,-3,96*,0,74*,89*,98*,99*,102*,91*,89*
COC(=O)CCC(=O)N1CN2CN(C(=O)CCC(=O)OC)CC([N+](=O)[O-])(C2)C1,-3,-3,95*,19,8,0,-26,-21,-11,-11,-8
COC(=O)c1cccc(-c2ccc(C(c3c(C)[nH][nH]c3=O)c3c(C)[nH][nH]c3=O)o2)c1,1,-6,43,17,9,13,·,·,·,·,·
O=C(COc1ccc(-c2nnco2)cc1)Nc1cc([N+](=O)[O-])ccc1F,1,·,-11,11,-2,-3,·,·,·,·,·
Cc1ccc(NC(=O)c2ccn(C)n2)c(Br)c1,3,21,61*,18,44,42,47,42,81*,68*,61*
COc1cccc(-c2nc(N3CCN(C)CC3)c3ccccc3n2)c1O,2,4,-12,15,0,4,·,·,·,·,·
O=C(Nc1ccc2c(c1)OCCO2)C1c2ccccc2OCC(=O)N1C1CC1 (stereo not given),2,·,·,9,·,·,·,·,·,·,·
Cc1occc1C(=O)N/N=C/c1ccccc1[N+](=O)[O-],2,-4,56*,8,73*,37,47,47,85*,84*,32

# Source: PubChem BioAssay
